From ChEMBL document CHEMBL3763043, “Synthesis and biological evaluation of new fluorinated and chlorinated indenoisoquinoline topoisomerase I poisons” (Bioorg Med Chem, 2016) come the findings set out here.

Experiment [1] in a line: Cytotoxicity against human HOP62 cells by MTT assay. The format is functional. The conditions noted are these: HOP-62. An outline of the steps: (§1)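 NCI-60 screen: a single-dose 10 μM pre-test, then a five-concentration assay for promoted compounds. GI₅₀ is the concentration giving 50% growth inhibition versus control, taken from concentration-response curves. GI₅₀ values below the lowest concentration were recorded as 10 nM, and values above the range at the top concentration.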
A general note: Formazan colour is commonly taken as a measure of viable cells.

A short description of experiment [2]: Cytotoxicity against human HCT116 cells by MTT assay. Format: functional. The conditions noted are these: HCT-116. An outline of the steps: as §1
Experiment [3] can be described thus: Cytotoxicity against human SF539 cells by MTT assay. Format: functional. The conditions noted are these: SF-539. The gist of the method: as §1
Experiment [4] can be described thus: Cytotoxicity against human UACC62 cells by MTT assay. The format is functional. The conditions noted are these: UACC-62. The gist of the method: as §1
The nature of experiment [5]: Cytotoxicity against human OVCAR3 cells by MTT assay. Format: functional. The conditions noted are these: OVCAR-3. The gist of the method:
as §1

Another experiment deals with SN12C. Briefly: Cytotoxicity against human SN12C cells by MTT assay. The format is functional. An outline of the steps:
as §1

The nature of experiment [6]: Cytotoxicity against human DU145 cells by MTT assay. The format is functional. The conditions noted are these: DU-145. The gist of the method: as §1
The subject of a further experiment is MCF7. Briefly: Cytotoxicity against human MCF7 cells by MTT assay. Format: functional. An outline of the steps: as §1
Experiment [7] has as its target Tyrosyl-DNA phosphodiesterase 1 (Homo sapiens, UniProt Q9NUW8). The experiment is described as follows: Inhibition of recombinant TDP1 (unknown origin) using 5'-[32P]-labeled single-stranded DNA oligonucleotide containing 3'-phosphotyrosine (N14Y) as substrate for 15 mins by PAGE assay.
Experiment [8] addresses T1, Tyrosyl-DNA phosphodiesterase 2 (Homo sapiens, UniProt O95551).
T1 sequence (O95551 whole entry): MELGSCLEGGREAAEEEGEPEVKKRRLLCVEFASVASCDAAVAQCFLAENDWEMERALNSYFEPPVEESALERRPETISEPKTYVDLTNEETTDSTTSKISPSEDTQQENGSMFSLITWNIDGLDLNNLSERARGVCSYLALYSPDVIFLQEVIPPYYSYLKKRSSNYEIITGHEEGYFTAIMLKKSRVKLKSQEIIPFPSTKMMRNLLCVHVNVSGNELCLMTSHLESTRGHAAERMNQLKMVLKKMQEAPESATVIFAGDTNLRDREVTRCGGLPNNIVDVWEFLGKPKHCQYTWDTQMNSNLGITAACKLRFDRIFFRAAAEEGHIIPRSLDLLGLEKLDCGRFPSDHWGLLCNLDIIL
The experiment is described as follows: Inhibition of recombinant human TDP2 using alpha32P-cordycepin-[…]-labeled 19-mer single-stranded oligonucleotide DNA containing 5'-phosphotyrosine (Y19) for 15 mins by PAGE assay.

Experiment [9] concerns the target T2, DNA topoisomerase 1 (Homo sapiens) (UniProt P11387).
T2 sequence (whole entry): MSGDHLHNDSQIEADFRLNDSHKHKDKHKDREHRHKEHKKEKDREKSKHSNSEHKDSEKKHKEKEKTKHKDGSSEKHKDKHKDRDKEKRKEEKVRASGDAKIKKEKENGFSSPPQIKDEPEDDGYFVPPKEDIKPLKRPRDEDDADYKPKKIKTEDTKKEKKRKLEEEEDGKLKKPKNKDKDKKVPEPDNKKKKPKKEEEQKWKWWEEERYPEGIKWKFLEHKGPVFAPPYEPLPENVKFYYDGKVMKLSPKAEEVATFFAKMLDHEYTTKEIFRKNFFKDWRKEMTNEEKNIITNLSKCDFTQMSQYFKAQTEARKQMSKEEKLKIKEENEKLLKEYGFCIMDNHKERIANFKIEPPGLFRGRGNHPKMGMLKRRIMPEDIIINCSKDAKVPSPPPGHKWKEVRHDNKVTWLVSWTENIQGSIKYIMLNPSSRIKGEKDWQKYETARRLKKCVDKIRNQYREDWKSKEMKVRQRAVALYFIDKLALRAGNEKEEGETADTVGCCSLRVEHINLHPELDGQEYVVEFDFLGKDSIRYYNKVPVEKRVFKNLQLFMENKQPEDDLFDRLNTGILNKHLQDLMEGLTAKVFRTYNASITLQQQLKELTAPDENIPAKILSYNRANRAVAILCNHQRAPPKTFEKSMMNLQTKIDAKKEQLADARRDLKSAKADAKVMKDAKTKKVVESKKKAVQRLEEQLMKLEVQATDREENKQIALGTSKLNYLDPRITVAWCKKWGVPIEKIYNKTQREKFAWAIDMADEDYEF
Briefly: Activity at recombinant Top1 (unknown origin) using 3'-[32P]-labeled double-stranded DNA (117 bp) as substrate assessed as induction of DNA cleavage at 0.1 to 100 uM incubated for 20 mins by electrophoretic assay relative to 1 uM camptothecin.

Structures are written as SMILES.

Chain of Tyrosyl-DNA phosphodiesterase 1 (Q9NUW8 whole entry): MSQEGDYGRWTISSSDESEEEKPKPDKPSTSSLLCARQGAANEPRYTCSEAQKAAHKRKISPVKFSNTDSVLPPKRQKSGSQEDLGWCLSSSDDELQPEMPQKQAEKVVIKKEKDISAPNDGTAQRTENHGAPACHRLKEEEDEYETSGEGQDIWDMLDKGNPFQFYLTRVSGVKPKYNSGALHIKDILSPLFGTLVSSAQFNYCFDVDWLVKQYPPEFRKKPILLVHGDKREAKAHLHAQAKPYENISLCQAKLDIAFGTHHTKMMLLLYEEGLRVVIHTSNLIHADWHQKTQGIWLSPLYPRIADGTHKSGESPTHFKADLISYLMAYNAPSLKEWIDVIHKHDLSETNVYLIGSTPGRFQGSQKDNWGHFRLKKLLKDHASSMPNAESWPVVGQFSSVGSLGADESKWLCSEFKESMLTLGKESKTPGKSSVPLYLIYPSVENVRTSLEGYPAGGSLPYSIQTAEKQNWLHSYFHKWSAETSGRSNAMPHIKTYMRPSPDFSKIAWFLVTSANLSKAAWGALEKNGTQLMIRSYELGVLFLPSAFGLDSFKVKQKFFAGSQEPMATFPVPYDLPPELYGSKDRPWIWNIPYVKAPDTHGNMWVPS

As usually defined, the GI50 is the concentration at which growth is held to half of that of the control. Low readings indicate more potent growth inhibition, high ones less potent growth inhibition. Usually IC50 stands for the concentration that gives 50% inhibition. As for `O=C1c2cc3c(cc2-c2c1c1ccc(F)cc1c(=O)n2CCCNCCO)OCO3`, the GI50 in experiment [1] is 36 nM; in experiment [2], 19 nM; in experiment [3], 41 nM; in [4], 28 nM; in [5], 76 nM; in the experiment on SN12C it was 107 nM. Moreover, the GI50 in experiment [6] was 33 nM; in the experiment on MCF7, less than 10 nM. The IC50 in [7] stood at 6200 nM; in experiment [8], 6300 nM. In addition, the Activity in [9] came out at 50%.
On to `O=C1c2cc3c(cc2-c2c1c1ccc(Cl)cc1c(=O)n2CCCN1CCOCC1)OCO3`, for which the Activity in [9] stood at 20%.
`O=C1c2cc3c(cc2-c2c1c1ccc(Cl)cc1c(=O)n2C[C@H](O)[C@H](O)[C@H](O)CO)OCO3`: the Activity in [9] came out at 20%.
With `O=C1c2cc3c(cc2-c2c1c1ccc(F)cc1c(=O)n2CCCN1CCOCC1)OCO3`, in experiment [9], the Activity was 20%.
On to `O=C1c2cc3c(cc2-c2c1c1ccc(F)cc1c(=O)n2C[C@H](O)CO)OCO3`, for which the GI50 was 49 nM in [1]; 79 nM in experiment [2]; 51 nM in experiment [3]; 45 nM in experiment [4]; 182 nM in experiment [5]; 76 nM with SN12C. In addition, the values for the GI50 (in experiment [6]; in the experiment on MCF7) were 102 nM and 32 nM, respectively. In addition, the Activity in [9] was 100%.
On to `O=C1c2cc3c(cc2-c2c1c1ccc(F)cc1c(=O)n2CCCn1ccnc1)OCO3`, for which the GI50 in experiment [1] was less than 10 nM; in experiment [2] it was less than 10 nM; in experiment [3], less than 10 nM; in [4], less than 10 nM; in [5], 19 nM; in the experiment on SN12C, less than 10 nM. For the same compound, the GI50 (in experiment [6]; in the experiment with MCF7) was less than 10 nM throughout. Moreover, the Activity in [9] turned out to be 75%.
Regarding `O=C1c2cc3c(cc2-c2c1c1cc(Cl)c(Cl)cc1c(=O)n2CCCn1ccnc1)OCO3`, the GI50 was less than 10 nM in [1]; less than 10 nM in experiment [2]; less than 10 nM in experiment [3]; less than 10 nM in [4]; 43 nM in experiment [5]; less than 10 nM with SN12C. Besides, the GI50 (in experiment [6]; in the experiment with MCF7) was less than 10 nM each time. In experiment [9], the Activity was 20%.
For the compound `O=C1c2cc3c(cc2-c2c1c1ccc(Cl)cc1c(=O)n2CCCNCCO)OCO3`, the GI50 in experiment [1] was determined as 71 nM; in experiment [2], 105 nM; in experiment [3] it was 240 nM; in [4], 43 nM; in [5], 1320 nM; with SN12C, 1070 nM. Further, the GI50 in [6] was determined as 59 nM; in the experiment on MCF7 it was 18 nM. Also, the IC50 in experiment [7] is 6300 nM; in [8] it was 8900 nM. In experiment [9], the Activity was 75%.
On to `O=C1c2cc3c(cc2-c2c1c1ccc(Cl)cc1c(=O)n2CCCn1ccnc1)OCO3`, for which the GI50 is less than 10 nM in [1]; less than 10 nM in [2]; less than 10 nM in [3]; less than 10 nM in experiment [4]; 40 nM in experiment [5]; less than 10 nM in the experiment with SN12C. The GI50 (in experiment [6]; in the experiment with MCF7) was less than 10 nM in each case. Further, in experiment [9], the Activity was determined as 50%.
On to `COc1cc2c3c(n(CCCNCCO)c(=O)c2cc1OC)-c1cc2c(cc1C3=O)OCO2` [LMP-744], for which the GI50 in experiment [1] amounted to 10 nM; in experiment [2], 150 nM; in [3] it was 90 nM; in [5] it was 1500 nM; in the experiment on SN12C, 10 nM. In addition, in experiment [9], the Activity turned out to be 100%.
For the compound `O=C1c2cc3c(cc2-c2c1c1ccc(Cl)cc1c(=O)n2C[C@H](O)CO)OCO3`, the GI50 amounted to 22 nM in experiment [1]; 20 nM in experiment [2]; 25 nM in experiment [3]; 12 nM in experiment [4]; 62 nM in experiment [5]; 27 nM in the experiment on SN12C. The results for the GI50 (in experiment [6]; with MCF7) were 32 nM and less than 10 nM, respectively. Also, in experiment [9], the Activity was determined as 50%.
As for `O=C1c2cc3c(cc2-c2c1c1ccc(F)cc1c(=O)n2C[C@H](O)[C@@H](O)[C@H](O)CO)OCO3`, the GI50 in experiment [1] stood at 32 nM; in experiment [2], 35 nM; in experiment [3], 29 nM; in experiment [4], 25 nM; in experiment [5], 100 nM; in the experiment with SN12C, 79 nM. Also, the GI50 is 51 nM in experiment [6] and 12 nM with MCF7. In addition, the Activity in experiment [9] was determined as 50%.
Regarding `O=C1c2cc3c(cc2-c2c1c1cc(Cl)c(Cl)cc1c(=O)n2C[C@H](O)CO)OCO3`, the GI50 in experiment [1] is less than 10 nM; in experiment [2], less than 10 nM; in experiment [3], less than 10 nM; in experiment [4], less than 10 nM; in experiment [5], 16 nM; in the experiment with SN12C it was less than 10 nM. Moreover, the GI50 (in experiment [6]; in the experiment on MCF7) was less than 10 nM each time. The Activity in [9] was found to be 50%.
For the compound `O=C1c2cc3c(cc2-c2c1c1cc(F)c(F)cc1c(=O)n2CCCn1ccnc1)OCO3`, the GI50 in experiment [1] was less than 10 nM; in experiment [2], less than 10 nM; in experiment [3], less than 10 nM; in [4], less than 10 nM; in experiment [5] it was 115 nM; in the experiment with SN12C, less than 10 nM. Besides, the GI50 (in [6]; in the experiment with MCF7) was less than 10 nM in each case. Also, the Activity in experiment [9] is 20%.
For the compound `O=C1c2cc3c(cc2-c2c1c1cc(F)c(F)cc1c(=O)n2C[C@H](O)CO)OCO3`, the GI50 in [1] came out at 22 nM; in experiment [2], 37 nM; in [3] it was 29 nM; in experiment [4] it was 15 nM; in experiment [5], 224 nM; in the experiment with SN12C, 33 nM. In addition, the GI50 is 41 nM in [6] and less than 10 nM in the experiment on MCF7. Also, the Activity in experiment [9] turned out to be 50%.
